In the test the test system is Mycobacterium tuberculosis variant bovis BCG. The test is described as follows: Antimycobacterial activity against Mycobacterium bovis BCG ATCC 35737 by resazurin dye based fluorimetric assay. Type of test: functional, organism-based. A digest of the protocol: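 Resazurin microtiter method as for the bacterial panel. Mycobacteria grown in 7H9 with 10% OADC and 0.5% glycerol; for BCG, 0.05% Tween 80 replaced the glycerol. Cultures were sonicated and needle-passed to single cells. Incubation at 37°C, or 32°C for M. marinum. Fluorescence read at ex 550/em 590 nm; mean of triplicates.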
On the technique in general: Alamar Blue is a resazurin reagent that responds to reducing activity.

On to `O=C1C2=C(C(=O)c3c1cnc1cc(F)ccc31)C1CCC2C1` (configuration not stated), for which the half-inhibitory concentration (IC50) (as a rule, the midpoint of a concentration-inhibition curve) worked out at 17.4 µM. With `O=C1C2=C(C(=O)c3c1cnc1ccc(F)cc31)C1CCC2C1` (configuration not stated), the half-inhibitory concentration (IC50) came out at 10.3 µM. In the case of `COc1c(N2C[C@@H]3CCCN[C@@H]3C2)c(F)cc2c(=O)c(C(=O)O)cn(C3CC3)c12` [MOXIFLOXACIN] it was 0.03 µM; in that of `O=C1C2=C(C(=O)c3c1cnc1c(F)cccc31)C1CCC2C1` (configuration not stated), 5.03 µM.

`O=C1C2=C(C(=O)c3c1cnc1cc(C(F)(F)F)ccc31)C1CCC2C1` (configuration not stated) had an IC50 of 15 µM.

On to `O=C1C2=C(C(=O)c3c1cnc1ccccc31)C1CCC2C1` (configuration not stated), for which the half-maximal inhibitory concentration (IC50) was 7.9 µM. On to `O=C1C2=C(C(=O)c3c1cnc1ccc(C(F)(F)F)cc31)C1CCC2C1` (configuration not stated), for which the IC50 was determined as 12.5 µM.

The record behind these values is ChEMBL document CHEMBL4359864, “The synthesis and in vitro biological evaluation of novel fluorinated tetrahydrobenzo[j]phenanthridine-7,12-diones against Mycobacterium tuberculosis” (Eur J Med Chem, 2019).
